CYP2C9 activ = human CYP2C9 activators, primary screen, biochemical, luminescence; Cytochrome P450 2C9 (Homo sapiens), P11712; AID 1024, 2008; activation factor at 5 µM; 96,000 tested, 1.4% active; recombinant CYP2C9, luciferin-H conversion; hits give high values; factor 1 = untreated enzyme, 0 = blocked;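 active means activation factor of 2 or more for CYP2C9 at a 5 µM dose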;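 further: 0 = sulfaphenazole-blocked wells and 1 = vehicle-only wells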
CYP2C9 inh = blockers of cytochrome P450 2C9 activity – biochemical, luminescence, ADME assay, primary screen; P11712; CYP2C9 Supersomes, luciferin-H conversion; inhibition, % at 5 µM; 96,000 tested, 20% active; AID 777, 2007;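 active means blocking of liver enzyme CYP2C9 beyond about 50% at 5 µM, limit read from the data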
CYP2C19 act = human CYP2C19 activators, primary screen, biochemical, luminescence | activation factor at 5 µM | 96,000 tested, under 10 active | Cytochrome P450 2C19 (Homo sapiens), P33261 | recombinant CYP2C19, luciferin-H EGE luminescence; hits give high values; 0 = fully inhibited enzyme, 1 = untreated enzyme;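 active means activation factor of at least 2 at 5 µM in the primary screen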;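 further: 0 = wells with 2.5 mM tranylcypromine and 1 = vehicle-only wells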
Cav32 inh = Cav3.2 calcium influx blockers – cell-based, Fluo-4 calcium fluorescence, FDSS, MLSMR library, primary screen; Voltage-dependent T-type calcium channel subunit alpha-1H (Homo sapiens), O95180; Cav3.2-expressing cells; hits give low values; B-score at 10 µM; 100,000 tested, 4% active; AID 449739, 2010;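 active means single-dose well whose peak fluorescence ratio is a statistical outlier from its plate by either plate-standardised score or position-corrected B-score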
Target sequence (O95180 whole entry, looked up): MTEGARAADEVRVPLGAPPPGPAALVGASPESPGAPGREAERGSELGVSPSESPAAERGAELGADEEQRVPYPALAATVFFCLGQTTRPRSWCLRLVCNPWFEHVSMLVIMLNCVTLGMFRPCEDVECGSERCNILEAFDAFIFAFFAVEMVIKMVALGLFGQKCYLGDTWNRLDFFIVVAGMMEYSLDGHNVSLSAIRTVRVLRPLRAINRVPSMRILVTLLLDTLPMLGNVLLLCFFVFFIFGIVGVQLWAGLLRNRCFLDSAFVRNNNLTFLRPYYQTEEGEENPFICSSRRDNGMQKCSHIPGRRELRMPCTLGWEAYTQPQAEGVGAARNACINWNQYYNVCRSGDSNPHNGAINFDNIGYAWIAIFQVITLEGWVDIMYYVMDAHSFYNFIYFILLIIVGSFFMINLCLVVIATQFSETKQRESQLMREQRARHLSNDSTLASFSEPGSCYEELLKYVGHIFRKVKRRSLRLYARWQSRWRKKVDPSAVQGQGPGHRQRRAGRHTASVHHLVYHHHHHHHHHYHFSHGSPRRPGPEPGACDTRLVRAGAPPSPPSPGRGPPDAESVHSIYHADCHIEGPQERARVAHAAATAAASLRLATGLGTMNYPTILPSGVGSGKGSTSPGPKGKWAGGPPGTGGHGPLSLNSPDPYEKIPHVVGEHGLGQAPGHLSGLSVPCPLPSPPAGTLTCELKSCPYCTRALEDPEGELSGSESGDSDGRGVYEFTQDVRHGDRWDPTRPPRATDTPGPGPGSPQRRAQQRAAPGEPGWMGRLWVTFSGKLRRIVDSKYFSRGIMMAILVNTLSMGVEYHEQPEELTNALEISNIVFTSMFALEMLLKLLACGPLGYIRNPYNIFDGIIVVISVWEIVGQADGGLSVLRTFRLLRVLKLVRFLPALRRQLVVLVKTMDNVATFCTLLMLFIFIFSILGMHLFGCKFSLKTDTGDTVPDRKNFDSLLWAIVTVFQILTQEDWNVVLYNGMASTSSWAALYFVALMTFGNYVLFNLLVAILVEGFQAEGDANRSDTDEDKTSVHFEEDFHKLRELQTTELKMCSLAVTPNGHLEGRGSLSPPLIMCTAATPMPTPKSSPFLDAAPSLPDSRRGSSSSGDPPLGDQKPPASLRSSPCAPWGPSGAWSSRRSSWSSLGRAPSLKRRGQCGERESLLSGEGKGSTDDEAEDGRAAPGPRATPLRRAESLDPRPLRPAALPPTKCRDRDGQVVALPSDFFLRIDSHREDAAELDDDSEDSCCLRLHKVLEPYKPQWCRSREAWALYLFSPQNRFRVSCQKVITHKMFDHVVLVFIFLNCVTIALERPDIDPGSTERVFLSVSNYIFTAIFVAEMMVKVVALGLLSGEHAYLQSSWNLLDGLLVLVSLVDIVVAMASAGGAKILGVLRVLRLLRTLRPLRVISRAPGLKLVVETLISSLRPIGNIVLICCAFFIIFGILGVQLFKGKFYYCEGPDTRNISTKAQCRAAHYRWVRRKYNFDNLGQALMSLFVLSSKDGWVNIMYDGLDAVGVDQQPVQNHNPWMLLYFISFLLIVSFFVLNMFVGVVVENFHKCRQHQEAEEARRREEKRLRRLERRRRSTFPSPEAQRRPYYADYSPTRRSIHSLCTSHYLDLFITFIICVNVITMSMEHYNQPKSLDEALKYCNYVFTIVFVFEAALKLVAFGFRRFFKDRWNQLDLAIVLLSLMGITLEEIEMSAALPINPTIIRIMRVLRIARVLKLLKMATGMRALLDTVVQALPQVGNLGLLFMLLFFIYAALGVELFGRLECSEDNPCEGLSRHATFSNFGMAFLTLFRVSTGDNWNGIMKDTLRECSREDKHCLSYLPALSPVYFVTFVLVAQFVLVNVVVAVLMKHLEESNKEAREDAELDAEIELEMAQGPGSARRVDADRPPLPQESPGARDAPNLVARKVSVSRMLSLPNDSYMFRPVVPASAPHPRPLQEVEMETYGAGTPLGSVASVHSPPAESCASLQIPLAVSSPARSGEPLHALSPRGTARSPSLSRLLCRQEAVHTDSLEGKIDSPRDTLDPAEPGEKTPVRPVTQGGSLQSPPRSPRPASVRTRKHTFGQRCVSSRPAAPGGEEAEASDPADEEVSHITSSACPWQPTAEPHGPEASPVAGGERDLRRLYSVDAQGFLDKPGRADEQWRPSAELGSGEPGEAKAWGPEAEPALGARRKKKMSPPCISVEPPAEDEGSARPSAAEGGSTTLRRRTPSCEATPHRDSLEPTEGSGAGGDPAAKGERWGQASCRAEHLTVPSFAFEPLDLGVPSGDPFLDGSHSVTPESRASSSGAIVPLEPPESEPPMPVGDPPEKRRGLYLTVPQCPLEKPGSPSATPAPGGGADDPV
HIV Rev-RRE inh = HIV-1 Rev-RRE binding inhibitors, primary screen, biochemical, FRET, protein-RNA interaction; P05866; Rev peptide-RRE RNA binding; inhibition, % at 8 µM; 97,000 tested, 0.79% active;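 active means inhibition above the screen-wide mean plus 3 SD, cut at about 35% in these data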;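 further: 0% = median DMSO wells and 100% = median Neomycin B control wells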
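Probe or stimulus: fluorescein-Rev peptide as binding partner; assay system: Cy5-tagged RRE RNA duplex with fluorescein-tagged Rev peptide; timing: 5 min compound–RNA preincubation, then 15 min with peptide, 25 °C; medium: HEPES pH 7.5 buffer with KCl, MgCl2, NaCl and EDTA; signal: fluorescein-to-Cy5 FRET, 480 nm excitation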
CYP2C19 inhib = blockers of cytochrome P450 2C19 activity – biochemical, luminescence, ADME assay, primary screen. P33261. CYP2C19 Supersomes, luciferin-H EGE luminescence, 30 min. inhibition, % at 5 µM. 96,000 tested, 21% active;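 active means CYP2C19 inhibition above a set limit at 5 µM in the primary screen, cut at about 50% in these data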;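 further: plate controls were negative control wells for no effect and 2.5 mM tranylcypromine positive control for full effect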
* hit, by the source's call; x = not tested or not shown. Sampled rows, rich in hits. Any-hit rate of the full collection: about 27%.

SMILES | CYP2C9 activ | CYP2C9 inh | CYP2C19 act | Cav32 inh | HIV Rev-RRE inh | CYP2C19 inhib
NC(=O)C(c1ccc(Sc2ccccc2)nn1)c1ccc(Cl)cc1Cl (stereo unspecified) | 0.8 | 23.2 | 0.7 | -3.23 | 12.0 | 32.2
COc1ccccc1-c1ccc(NC2CCCC2)nn1 | x | x | x | 0.702 | 5.7 | x
CCOC(=O)N1CCC(N2CCN(S(=O)(=O)c3ccc(NC(C)=O)cc3)CC2)CC1 | 0.9 | 14.2 | 1 | 0.589 | 1.2 | 4.4
Cc1ccc(Cl)cc1N1CCN(C(=O)C2CCN(S(=O)(=O)c3c(C)nn(C)c3C)CC2)CC1 | 1.8 | -75.5 | 0.6 | x | -2.1 | 35.2
CCOc1ccc(N(CC(=O)NC(C)CC)S(=O)(=O)c2c(C)noc2C)cc1 (stereo unspecified) | 0.7 | 27.6 | 0.4 | 0.927 | 4.7 | 63.9*
COc1cc(C2C(C(C)=O)=C(C)Nc3ncnn32)ccc1O (stereo unspecified) | 1.1 | -5.8 | 1.1 | 0.605 | 2.8 | -14.1
S=C(NCc1ccccc1)NCc1ccccc1 | 1.1 | -12.1 | 0.1 | -1.12 | 4.0 | 89.7*
CCCC(=O)NCCCc1nc2ccccc2n1CC | 1.7 | -71.4 | 1 | 0.15 | 2.7 | -2.2
Cc1ccc(S(=O)(=O)Cn2cnnn2)cc1 | 1 | 3.4 | 0.9 | 0.557 | x | 10.1
Nc1ccc(-n2ccnc2)cc1 | 0.5 | 51.6* | 0.4 | 1.27 | 8.0 | 57.5*
CC(=O)C1=C(C)Nc2ncnn2C1c1ccccc1OCc1ccccc1 (stereo unspecified) | 0.8 | 23.6 | 0.5 | 0.828 | 0.6 | 53.9*
Cc1ccc(S(=O)(=O)N2CC3(C)CN(S(=O)(=O)c4ccc(C)cc4)CC(C)(C2)C3)cc1 | 0.7 | 32.5 | 0.9 | 0.286 | 5.3 | 13.0
CC(=O)Nc1ccc(S(=O)(=O)Nc2nc3ccccc3nc2N2CCCC2)cc1 | 0.6 | 41.5 | 1 | 0.864 | 6.3 | -2.0
O=C(CS(=O)(=O)Cc1ccccc1)N1CCN(Cc2ccc3c(c2)OCO3)CC1 | 0.8 | 23.4 | 0.8 | 0.976 | -1.9 | 21.8
CCOc1cc(C2CC(=O)NC(SCC)=C2C#N)ccc1O (stereo unspecified) | 0.7 | 26.9 | 0.7 | 0.961 | 3.7 | 32.6
COc1ccc(S(=O)(=O)N(C(=O)C(C)C)c2ccc3oc(=O)sc3c2)cc1 | 0.5 | 46.7 | 0.9 | 0.142 | 0.5 | 11.2
CC1=C(C(=O)Nc2ccccc2)C(c2cccnc2)n2nc(-c3cccnc3)nc2N1 (stereo unspecified) | 0.3 | 75.0* | 0.7 | 0.506 | 4.9 | 26.4
COc1ccccc1N=C1SC(C(=O)Nc2ccc(F)cc2)CC(=O)N1C (stereo unspecified) | x | x | x | 1.2 | 6.0 | x
CCOC(=O)CCc1c(C)c2ccc(OC(C)C(=O)OCC)c(C)c2oc1=O (stereo unspecified) | 0.5 | 49.9 | 0.8 | -1.9 | -1.1 | 16.8
O=C(CN(c1ccc(F)cc1)S(=O)(=O)c1ccc2c(c1)OCCO2)Nc1ccccc1 | 0.4 | 64.9* | 0.7 | -0.531 | 7.3 | 29.0
O=C(c1cccs1)N1CCN(C2CCCCC2)CC1 | 0.9 | 7.5 | 0.8 | -1.64 | 1.3 | 22.7
O=S(=O)(NC1CCCCC1)c1ccc(Cl)s1 | 0.2 | 84.6* | 0.1 | -0.0806 | -0.2 | 90.5*
O=C(NC1CC1)C1CCCN1S(=O)(=O)c1ccc2ccccc2c1 (stereo unspecified) | 1.8 | -80.1 | 0.6 | 0.448 | 3.1 | 43.2
CCc1cccc(NS(=O)(=O)c2ccc3c(c2)oc(=O)n3C)c1 | 1.1 | -11.2 | 0.3 | x | 6.5 | 70.5*
COc1ccc(-c2noc(CCC(=O)NC3CCCCC3)n2)cc1OC | 0.2 | 78.6* | 0.1 | -0.514 | -0.5 | 86.7*
SMILES | CYP2C9 activ | CYP2C9 inh | CYP2C19 act | Cav32 inh | HIV Rev-RRE inh | CYP2C19 inhib
Cc1cccc(CCNS(=O)(=O)c2ccc(S(=O)(=O)N3CCCCC3)cc2)c1 | 0.7 | 32.0 | 1.1 | 0.00103 | 8.2 | -5.9
Cc1cc(C)c(Cn2c(=O)n(CCCC(=O)NCc3ccco3)c(=O)c3sccc32)c(C)c1 | 0.4 | 61.4* | 0.7 | 0.635 | 9.1 | 26.7
Cc1nn(-c2ccccc2)c(C)c1/C=N/n1c(-c2ccc(C(C)(C)C)cc2)n[nH]c1=S | 0.2 | 81.8* | 0.7 | -1.22 | -2.6 | 33.9
Cc1cc(NC(=O)c2ccc(C)s2)n(-c2ccccc2)n1 | 0.7 | 26.6 | 0.2 | 0.136 | 2.5 | 75.7*
Clc1ccc2c(NCc3ccco3)ncnc2c1 | 0.4 | 55.0* | 0.2 | 0.0687 | 9.6 | 78.6*
Nc1nc(CN2CCN(c3cccc(Cl)c3)CC2)nc(N2CCCc3ccccc32)n1 | 0.8 | 21.9 | 0.6 | -2.55 | 5.0 | 41.0
CSc1cccc(NC(=O)/C=C/c2ccc(Cl)cc2)c1 | 1.9 | -91.3 | 1 | -1.45 | 6.5 | 0.7
COC(=O)C1(CCSC)NC(c2ccccc2OC)C2C(=O)N(C)C(=O)C21 (stereo unspecified) | 0.6 | 39.6 | 1 | 0.411 | 9.4 | -2.9
COc1ccc(-n2nc(C(=O)N3CCN(Cc4ccc5c(c4)OCO5)CC3)c3ccccc3c2=O)cc1 | 0.3 | 74.4* | 0.7 | x | x | 32.9
CCOC(=O)CSc1nnc2n(Cc3ccccc3)c(=O)c3c4c(sc3n12)CCC4 | 0.6 | 37.3 | 0.8 | 0.657 | 2.0 | 17.3
CCCCN(CC)C(=O)c1cccc(Cl)c1 | 0.8 | 17.9 | 0.3 | 0.453 | 1.6 | 70.8*
CC(C)C(c1nnnn1Cc1ccc(F)cc1)N1CCN(Cc2ccc3c(c2)OCO3)CC1 (stereo unspecified) | 0.3 | 72.1* | 0.1 | -0.65 | 5.0 | 86.9*
Cc1ccc(C(=O)OCC(=O)Nc2sc3c(c2C#N)CCCCC3)cc1NC(=O)c1ccco1 | 0.1 | 91.6* | 0.4 | -3.85* | 0.0 | 59.5*
CCOc1ccc2[nH]c(=O)c(CN(CCO)C(=O)CC)cc2c1 | 0.9 | 14.6 | 1 | 0.491 | 4.1 | 2.9
Cc1ccc(NC(=O)C2(c3ccccc3)CCCC2)nc1 | x | x | x | -1.76 | 6.8 | x
COc1ccc(S(=O)(=O)N2CCN(C(=O)c3cnc(C)cn3)CC2)cc1 | 1 | -0.3 | 0.5 | 0.943 | 0.4 | 50.1*
CCC(=O)NC(c1cccc([N+](=O)[O-])c1)c1c(OC(C)=O)ccc2ccccc12 (stereo unspecified) | x | x | x | -1.78 | -0.6 | x
Cc1ccc(S(=O)(=O)N(C)c2ccc(NS(C)(=O)=O)cc2)cc1 | 2* | -100.5 | 0.3 | x | 1.1 | 66.3*
COc1cc(C(=S)N2CCCC2)cc(OC)c1O | 1 | 4.6 | 0.4 | 0.074 | 2.2 | 60.7*
CC1CCCCN1CCNC(=O)c1cnn2ccccc12 (stereo unspecified) | 0.7 | 28.1 | 1.1 | -0.0166 | 5.1 | -8.6
